Assay results as given in ChEMBL document CHEMBL1154674, “Synthesis and evaluation of three 18F-labeled aminophenylbenzothiazoles as amyloid imaging agents” (J Med Chem, 2009).
One block for each compound: values may come before it.

Assays:
Assay type in all cases: ADME, organism-based, Macaca mulatta
[1] = Drug level in normal rhesus monkey thalamus assessed as standard uptake value at 81.2 MBq, iv after 4.5 mins by microPET; conditions: in vivo, 0.075 h
[2] = Drug level in normal rhesus monkey frontal cortex assessed as standard uptake value at 81.2 MBq, iv after 57.5 mins by microPET; conditions: in vivo
[3] = Drug level in normal rhesus monkey thalamus assessed as standard uptake value at 81.2 MBq, iv after 37.5 mins by microPET; conditions: in vivo, 0.625 h
[4] = Drug level in normal rhesus monkey cerebellum assessed as standard uptake value at 81.2 MBq, iv after 165 mins by microPET; conditions: in vivo, 2.75 h
Summary of the method: (§1)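 One normal rhesus monkey, each tracer given iv via the vena saphena (81.2, 96.3 or 109.4 MBq), with 1 day between tracer injections. Dynamic brain μPET over 180 min used frames of 5 × 60 s, 5 × 120 s, 9 × 300 s and 12 × 600 s. Images were reconstructed by filtered back projection with a RAMP filter. Regional time-activity curves were expressed as SUV.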

[5] = Drug level in normal rhesus monkey thalamus assessed as standard uptake value at 81.2 MBq, iv after 8 mins by microPET; conditions: in vivo
[6] = Drug level in normal rhesus monkey white matter assessed as standard uptake value at 81.2 MBq, iv after 155 mins by microPET; conditions: in vivo
[7] = Drug level in normal rhesus monkey pons assessed as standard uptake value at 81.2 MBq, iv after 22.5 mins by microPET; conditions: in vivo, 0.375 h
[8] = Drug level in normal rhesus monkey white matter assessed as standard uptake value at 81.2 MBq, iv after 145 mins by microPET; conditions: in vivo
[9] = Drug level in normal rhesus monkey thalamus assessed as standard uptake value at 96.3 MBq, iv after 155 mins by microPET; conditions: in vivo
[10] = Drug level in normal rhesus monkey cerebellum assessed as standard uptake value at 96.3 MBq, iv after 4.5 mins by microPET; conditions: in vivo, 0.075 h; summary of the method: as §1
[11] = Drug level in normal rhesus monkey parietal cortex assessed as standard uptake value at 96.3 MBq, iv after 32.5 mins by microPET; conditions: in vivo
[12] = Drug level in normal rhesus monkey white matter assessed as standard uptake value at 96.3 MBq, iv after 2.5 mins by microPET; conditions: in vivo
[13] = Drug level in normal rhesus monkey white matter assessed as standard uptake value at 96.3 MBq, iv after 8 mins by microPET; conditions: in vivo
[14] = Drug level in normal rhesus monkey frontal cortex assessed as standard uptake value at 96.3 MBq, iv after 6 mins by microPET; conditions: in vivo, 0.1 h
[15] = Drug level in normal rhesus monkey frontal cortex assessed as standard uptake value at 96.3 MBq, iv after 115 mins by microPET; conditions: in vivo
[16] = Drug level in normal rhesus monkey white matter assessed as standard uptake value at 96.3 MBq, iv after 75 mins by microPET; conditions: in vivo, 1.25 h
[17] = Drug level in normal rhesus monkey cerebellum assessed as standard uptake value at 96.3 MBq, iv after 135 mins by microPET; conditions: in vivo, 2.25 h; summary of the method: as §1
[18] = Drug level in normal rhesus monkey parietal cortex assessed as standard uptake value at 96.3 MBq, iv after 175 mins by microPET; conditions: in vivo
[19] = Drug level in normal rhesus monkey white matter assessed as standard uptake value at 109.4 MBq, iv after 4.5 mins by microPET; conditions: in vivo, 0.075 h
[20] = Drug level in normal rhesus monkey thalamus assessed as standard uptake value at 109.4 MBq, iv after 0.125 mins by microPET; conditions: in vivo, 7 s
[21] = Drug level in normal rhesus monkey frontal cortex assessed as standard uptake value at 109.4 MBq, iv after 47.5 mins by microPET; conditions: in vivo; summary of the method: as §1
[22] = Drug level in normal rhesus monkey parietal cortex assessed as standard uptake value at 109.4 MBq, iv after 22.5 mins by microPET; conditions: in vivo, 0.375 h
[23] = Drug level in normal rhesus monkey white matter assessed as standard uptake value at 109.4 MBq, iv after 22.5 mins by microPET; conditions: in vivo, 0.375 h
[24] = Drug level in normal rhesus monkey thalamus assessed as standard uptake value at 109.4 MBq, iv after 87 mins by microPET; conditions: in vivo, 1.45 h
[25] = Drug level in normal rhesus monkey thalamus assessed as standard uptake value at 109.4 MBq, iv after 117 mins by microPET; conditions: in vivo, 1.95 h
[26] = Drug level in normal rhesus monkey thalamus assessed as standard uptake value at 109.4 MBq, iv after 111 mins by microPET; conditions: in vivo
[27] = Drug level in normal rhesus monkey pons assessed as standard uptake value at 109.4 MBq, iv after 1.5 mins by microPET; conditions: in vivo, 0.025 h
[28] = Drug level in normal rhesus monkey cerebellum assessed as standard uptake value at 109.4 MBq, iv after 12.5 mins by microPET; conditions: in vivo
[29] = Drug level in normal rhesus monkey pons assessed as standard uptake value at 109.4 MBq, iv after 27.5 mins by microPET; conditions: in vivo
[30] = Drug level in normal rhesus monkey thalamus assessed as standard uptake value at 109.4 MBq, iv after 32.5 mins by microPET; conditions: in vivo
[31] = Drug level in normal rhesus monkey pons assessed as standard uptake value at 109.4 MBq, iv after 0.875 mins by microPET; conditions: in vivo, 52 s
[32] = Drug level in normal rhesus monkey parietal cortex assessed as standard uptake value at 109.4 MBq, iv after 69 mins by microPET; conditions: in vivo, 1.15 h
[33] = Drug level in normal rhesus monkey cerebellum assessed as standard uptake value at 152.9 MBq, iv after 22.5 mins by microPET; conditions: in vivo, 0.375 h
Summary of the method: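 One normal rhesus monkey received each tracer via the vena saphena, with 1 day between injections. Dynamic μPET ran 180 min for 18F tracers (5×60 s, 5×120 s, 9×300 s, 12×600 s) and 90 min for the 11C tracer (5×60 s, 5×120 s, 9×300 s, 3×600 s). Filtered back-projection reconstruction (RAMP filter) was used. Time-activity curves were drawn to give regional SUV.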

[34] = Drug level in normal rhesus monkey cerebellum assessed as standard uptake value at 152.9 MBq, iv after 32.5 mins by microPET; conditions: in vivo
Summary of the method: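 Single normal rhesus monkey; tracer given iv via the vena saphena, 1 day apart from the other tracer injections. Dynamic μPET ran 90 min (5×60 s, 5×120 s, 9×300 s, 3×600 s). Images were reconstructed by filtered back projection with a RAMP filter. Regional time-activity curves were expressed as SUV.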

[35] = Drug level in normal rhesus monkey white matter assessed as standard uptake value at 152.9 MBq, iv after 4.5 mins by microPET; conditions: in vivo, 0.075 h
[36] = Drug level in normal rhesus monkey thalamus assessed as standard uptake value at 152.9 MBq, iv after 1.5 mins by microPET; conditions: in vivo, 0.025 h
[37] = Drug level in normal rhesus monkey thalamus assessed as standard uptake value at 152.9 MBq, iv after 32.5 mins by microPET; conditions: in vivo

SUV [1]: 4.054
SUV [2]: 5.004
SUV [3]: 5.69
SUV [4]: 1.585
SUV [5]: 4.734
SUV [6]: 4.236
SUV [7]: 5.688
SUV [8]: 3.888
Compound: CNc1ccc2nc(-c3ccc([18F])cc3)sc2c1

SUV [9]: 1.92
SUV [10]: 1.63
SUV [11]: 1.9
SUV [12]: 0.94
SUV [13]: 1.16
SUV [14]: 1.97
SUV [15]: 1.66
SUV [16]: 1.5
SUV [17]: 0.94
SUV [18]: 1.17
Compound: CN(C)c1ccc2nc(-c3ccc([18F])cc3)sc2c1

SUV [19]: 2.62
SUV [20]: 0
SUV [21]: 4.76
SUV [22]: 4.93
SUV [23]: 3.04
SUV [24]: 4.98
SUV [25]: 4.66
SUV [26]: 4.72
SUV [27]: 2.87
SUV [28]: 5.33
SUV [29]: 4.78
SUV [30]: 5.59
SUV [31]: 1.85
SUV [32]: 4.1
Compound: Nc1ccc2nc(-c3ccc([18F])cc3)sc2c1

SUV [33]: 1.502
SUV [34]: 1.143
SUV [35]: 1.334
SUV [36]: 0.487
SUV [37]: 1.517
Compound: [11CH3]Nc1ccc(-c2nc3ccc(O)cc3s2)cc1 [PITTSBURGH COMPOUND B]
